The list is not random: actives were taken first. Their share in the collection is about 9.6%.
MT stabilizer: microtubule stabilizers in HeLa cells; 200,000 compounds, 0.83% hits; HeLa tubulin immunostaining HCS, 24 h; share of cells brighter than vehicle mean+2SD; % tubulin-high responders, % at 10 µM;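 active = plate Z-score above 3 for both tubulin-high and condensed-nucleus cell shares, with cell loss under 80%, at 10 µM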;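 also: anti alpha tubulin signal scored within the nucleus-defined area of each cell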
APP transl inh: APP translation inhibition; 190,000 compounds, 0.82% hits; inhibition, % at 2 µM; SH-SY5Y APP 5'UTR-luciferase reporter, luminescence; AID 1285;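 active = inhibition above a set limit, derived from the sample mean plus 3 SD, cut at about 45% in these data; inconclusive = one replicate passes the limit while the other fails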
Ba/F3 V617F tox: loss of viability in JAK2V617F-driven Ba/F3 cells; Ba/F3 EpoR-JAK2V617F viability, ATP luminescence; inhibition, % at 5.6 µM; 220,000 compounds, 1.1% hits; AID 1446;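 active = inhibition above the campaign mean plus 3 SD over all tested compounds, cut at about 24% in these data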;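 also: cytokine-independent growth of Ba/F3 cells driven by EpoR plus mutant JAK2; 0% = DMSO-treated cells and 100% = JAK inhibitor I control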
L major viab: Leishmania major promastigote growth inhibition; Leishmania major promastigotes, resazurin fluorescence viability; inhibition, % at 10 µM; 200,000 compounds, 9% hits; in the data active = inhibition above about 50%;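 also: promastigotes grown with compound for 44 hours at 28 °C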
BaF3 tox: reduces parental Ba/F3 cell viability, JAK2V617F counter-screen; AID 1486; inhibition, % at 5.6 µM; CellTiter-Glo ATP luminescence; 220,000 compounds, 1.1% hits;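 active = inhibition above a per-campaign cutoff, the mean inhibition of all tested compounds plus 3 SD, cut at about 27% in these data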;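 also: 0% = DMSO wells and 100% = JAK Inhibitor I control wells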
b-catenin transl: beta-catenin nuclear translocation modulation; AID 1665; nuclear translocation activity, % at 5 µM; HeLa beta-catenin nuclear translocation, immunofluorescence imaging; 190,000 compounds, 0.3% hits;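 active = nuclear translocation activity above 50% at 5 µM, with a well cell count of 50 or more; inconclusive = wells under 50 cells across six images, flagged as toxic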;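 also: per-cell ratio of nuclear to cytoplasmic median beta-catenin stain intensity; plate controls were DMSO negative control for no effect and GSK-3 inhibitor IX positive control for full effect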
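Read-out: Nuclear/cytoplasmic beta-catenin signal ratio, % activation | Assay system: Human HeLa cell line | Times: 24 h compound exposure at 37°C, 5% CO2 | Signal: Fluorescence imaging of beta-catenin antibody stain plus DAPI | Dosing: 5 µM primary, 0.02–20 µM confirmation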
Lmaj promast 1uM: blocks Leishmania major promastigote growth at 1 uM, repeat screen | shares compounds with L major viab | 1,100 compounds, 13% hits | inhibition, % at 1 µM | AID 1258 | L. major promastigote growth, resazurin fluorescence, 48 h;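 active = inhibition above about 50% in both repeat tests, limit read from the data; inconclusive = one repeat under the set limit, the other over it; inactive = both repeats under the set limit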
* = called active by the depositor; ? = inconclusive; . = no result given.

SMILES	MT stabilizer	APP transl inh	Ba/F3 V617F tox	L major viab	BaF3 tox	b-catenin transl	Lmaj promast 1uM
CC(C)(C)c1ccc(C(=O)C2CCCN(C3CCC3)C2)cc1 (stereo not given)	2	8	2	93*	3	1	80*
CCNC(=O)NC(=O)C(C)OC(=O)c1c(C)nn(Cc2ccccc2Cl)c1Cl (stereo not given)	3	0	1	51*	5	.	-12
COc1ccc(C(=O)C2CCCN(Cc3ccc(C)s3)C2)c(OC)c1 (stereo not given)	3	-3	-2	80*	-4	0	10
CSc1ccc(CNC2CN3CCC2CC3)cc1 (stereo not given)	3	-3	-1	100*	-1	.	66*
O=C(NC[P+](=O)O)OCc1ccccc1	5	2	-1	-8	8	-4	.
Cc1cc(C)c(-n2c(O)c(/C=N/N3CCCCC3c3cccnc3)c(=O)[nH]c2=O)c(C)c1 (stereo not given)	3	-28	-3	4	3	1	.
Cc1sc(-n2c(C)cc(C=C3C(=O)NC(=O)NC3=O)c2C)c(C#N)c1C	4	11	0	-5	4	1	.
CC1(C)OC(c2ccccc2)=C/C(=C/C=C2C(=O)NC(=O)NC2=O)O1	6	6	-1	-3	5	8	.
C#CCOCOCC#CCN(CC)CC	2	-1	3	-8	8	-1	.
CCOP(=O)(CN(CC)CCNP(=O)(OCC)OCC)OCC	3	-7	-2	-9	6	-1	.
CCC(C)(C)n1nnnc1C(c1cccs1)N1CC=C(c2ccc(F)cc2)CC1 (stereo not given)	3	-2	-2	2	-1	-5	.
CN1CCN(Cc2nc3ccccc3c(=O)[nH]2)CC1	2	9	4	-1	6	-3	.
CCN1CCN(C(=O)COc2ccc3c(c2)C(=O)CC2(CCN(C(C)=O)CC2)O3)CC1	1	.	1	-8	2	.	.
CCN(CC)CCCOC(=O)C(OC)(c1ccccc1)c1ccccc1	1	3	0	100*	2	.	.
CN1/C(=C\C=C\C2=[N+](C)c3ccc4ccccc4c3C2(C)C)C(C)(C)c2ccccc21	5	95*	99*	98*	95*	-17	101*
CN1C[C@H](CNC(=O)OCc2ccccc2)C[C@@H]2c3cccc4c3c(cn4C)C[C@H]21	3	-16	-2	69*	4	-1	1
CCOP(=S)(NN(Cc1ccccc1)C(=O)c1ccccc1)OCC	2	9	1	89*	8	-1	-22
Cc1c(P(=S)(c2ccccc2)c2ccccc2)[n+]2ccccc2n1C	3	10	3	73*	12	1	-9
CCN1CC=C(c2c[nH]c3ccccc23)CC1	2	2	87*	99*	73*	-8	-5
Cc1ccc(C2=NC(C)(C)N3C2C3c2ccc([N+](=O)[O-])cc2)cc1 (stereo not given)	2	-3	-1	57*	0	-3	-18
Cc1cc(C)nc(N2Cc3ccccc3C2=N)n1	4	-6	0	50*	4	-2	-5
COc1ccccc1CCNCc1ccc(OC)c(OC)c1OC	2	2	4	13	0	0	.
CN1CCN(C(=O)Cc2ccccc2)CC1	.	.	-4	.	-3	1	.
O=C1C=C2C=C[C@H]3C[C@]2(O1)[C@@H]1CCCCN13	6	-4	-2	51*	5	.	-2
C[n+]1c(-c2ccccc2)cc(CCCCc2cc(-c3ccccc3)[n+](C)c(-c3ccccc3)c2)cc1-c1ccccc1	7	-12	1	100*	5	2	95*
CC1(C)CSC(=NCc2ccccc2)N1	2	12	-1	11	4	0	.
NC(=O)c1cn(C2OC(CO)C(O)C2O)c2ncnc(N)c12 (stereo not given)	20*	95*	102*	99*	102*	?	97*
CCNc1cc(N2CCN(C)CC2)ccc1[N+](=O)[O-]	5	-17	3	8	5	0	.
CCCCn1c(=O)c(C(=O)Nc2ccccc2S(N)(=O)=O)c(O)c2ccccc21	2	-12	-3	-6	1	-2	.
